# Assay outcomes deposited in PubChem by Broad Institute.
# Only some compounds are listed: those with a hit (about 5.8% of all), similar ones and a draw of the others.
# IDH1 R132H inh: blocks human IDH1 R132H reductase activity | O75874 | diaphorase/resazurin fluorescence, 60 min | inhibition, % at 10 µM | 70,000 compounds, 0.18% hits | AID 624101; in the data active means inhibition above about 34%; inconclusive means no clear call, values can overlap the other calls; inactive means below about 11%;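 further: 0% = DMSO and 100% = no enzyme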
# Pf Dd2 growth: inhibitors of Plasmodium falciparum Dd2 growth | 94,000 compounds, 2.3% hits | P. falciparum Dd2 growth, SYBR Green, 72 h; stronger effect = lower value | activity change, % at 10 µM; in the data active means activity change below about -80%; inconclusive means no clear call, values can overlap the other calls
# GASC1 inh: inhibitors of human demethylase GASC-1 KDM4C; GST-KDM4C 2-372, H3K9me3 peptide, LANCE TR-FRET; inhibition, % at 12.5 µM; 96,000 compounds, 0.15% hits; AID 720574;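 active means mean replicate inhibition above about 25%, with at least 55% of replicates also reaching it, limit read from the data, passing the limit was not always enough; inconclusive means only one of those two conditions met; inactive means neither condition met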
# Target sequence (Q9H3R0 2-372 limits assumed): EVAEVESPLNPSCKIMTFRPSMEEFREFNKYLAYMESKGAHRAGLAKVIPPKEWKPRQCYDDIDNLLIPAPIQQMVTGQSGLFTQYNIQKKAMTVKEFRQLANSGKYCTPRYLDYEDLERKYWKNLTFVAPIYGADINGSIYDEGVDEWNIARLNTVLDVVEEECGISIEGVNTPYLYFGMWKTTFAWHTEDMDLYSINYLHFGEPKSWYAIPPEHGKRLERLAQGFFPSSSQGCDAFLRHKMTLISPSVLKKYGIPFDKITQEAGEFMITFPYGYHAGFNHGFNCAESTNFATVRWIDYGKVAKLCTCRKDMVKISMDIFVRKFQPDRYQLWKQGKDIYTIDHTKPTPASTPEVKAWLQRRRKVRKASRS
#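 Assay system: GST-GASC-1 enzyme fragment 2-372 | Amount: 10 nM enzyme | Medium: HEPES buffer, pH 7.5, plus ascorbate | Reagent: H3K9me3 peptide substrate, Fe(II), 2-oxoglutarate | Doses: Single-point compound screen | Incubation: 30 min demethylation and 1 h detection at room temperature | Measured by: LANCE TR-FRET, excitation 340 nm, emissions 618 and 671 nm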
# Tcruzi prolif: blocks T. cruzi growth in NIH3T3 culture; T. cruzi beta-gal in NIH3T3, GalScreen luminescence, 90 h; 77,000 compounds, 5.9% hits; AID 624255; inhibition, % at 8.34 µM;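 active means mean inhibition above about 93%, with at least 55% of replicates each passing it, limit read from the data, passing the limit was not always enough; inconclusive means only one of those two conditions holds; inactive means neither condition holds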
# Numbers without * were called inactive; u = inconclusive; x = no result given; ! = not confirmed by another sample.
SMILES,IDH1 R132H inh,Pf Dd2 growth,GASC1 inh,Tcruzi prolif
COc1c(CO)c(O)cc2c1C(=O)c1ccccc1C2=O,0,x,x,x
O=C(Cc1cccnc1)N1CC[C@H]2[C@H](CO)Nc3ccc(C#Cc4cccc(F)c4)cc3[C@H]21,x,-84*,1,x
C[C@@H]1CN([C@H](C)CO)S(=O)(=O)c2ccc(/C=C/c3ccccc3)cc2O[C@H]1CN(C)Cc1cccnc1,x,-86*,6,x
OC[C@@H]1[C@@H](c2ccccc2)C2(CN(Cc3ccc4c(c3)OCO4)C2)N1Cc1ccccc1,x,-93*,13,x
C[C@@H]1CN([C@@H](C)CO)C(=O)c2cc(NC(=O)Nc3ccccc3)ccc2O[C@@H](C)CCCCO[C@H]1CN(C)S(=O)(=O)c1ccc(Cl)cc1,0,-83*,-1,34
CCCNC(=O)N1CC2(CN(Cc3ccc(OC)cc3)C2)c2c(n(C)c3cc(OC)ccc23)[C@H]1CO,x,-81*,-1,x
CN1C(=O)c2cc(NC(=O)c3cccc(Cl)c3)ccc2OC[C@H]2O[C@H](CC(=O)NC3CCCCC3)CC[C@H]21,x,-23,1,82
COc1ccc(C#Cc2cccc(-c3nc(C(=O)NCCCN4CCOCC4)cc4c3[C@@H](CCO)N(S(=O)C(C)(C)C)C4)c2)cc1OC (stereo partly specified),x,x,-2,62
C[C@H](CO)N1C[C@H](C)[C@@H](CN(C)C(=O)Nc2ccccc2)OCCCC[C@H](C)Oc2ccc(NC(=O)C3CCCCC3)cc2C1=O,2,-3,0,37
CC(C)NC(=O)Nc1cccc2c1O[C@@H](CN(C)S(C)(=O)=O)[C@@H](C)CN([C@H](C)CO)C2=O,x,11,1,28
C[C@H]1CN([C@@H](C)CO)C(=O)c2c(c3ccccc3n2C)-c2ccccc2CO[C@@H]1CN(C)Cc1cccc(C(F)(F)F)c1,x,-82*,-8,x
CCN1[C@@H]2Cn3c(ccc(-c4cccc(F)c4)c3=O)[C@H]1[C@@H](C(=O)NCC1CC1)[C@@H]2CO,x,13,0,21
C[C@@H]1CN([C@H](C)CO)C(=O)c2c(c3ccccc3n2C)-c2ccccc2CO[C@@H]1CN(C)Cc1ccc(Cl)c(Cl)c1,x,-85*,-2,x
O=C(NCC[C@@H]1CC[C@H](NS(=O)(=O)c2cccc(F)c2)[C@H](CO)O1)C1CCCC1,48*,-17,36*,x
CN(C)C(=O)C[C@@H]1CC[C@H]2[C@H](COc3ccc(NC(=O)NCc4ccccc4)cc3C(=O)N2C)O1,x,6,2,-2
COc1ccc(C#Cc2ccc([C@@H]3[C@@H](CO)N4C(=O)CN(C(=O)c5ccccc5)C[C@H]34)cc2)cc1,x,-87*,-5,x
Cc1ccc(S(=O)(=O)N(C)C[C@H]2OCCCC[C@H](C)Oc3ccc(NC(=O)NC4CCCCC4)cc3C(=O)N([C@@H](C)CO)C[C@@H]2C)cc1,-1,u,-1,74
COc1ccc(S(=O)(=O)Nc2ccc3c(c2)C(=O)N([C@H](C)CO)C[C@H](C)[C@@H](CN(C)S(=O)(=O)c2ccc(C)cc2)OCCCC[C@@H](C)O3)cc1,-2,-41,0,x
CCCNC(=O)N(C)C[C@@H]1Oc2cc(-c3cccnc3)ccc2S(=O)(=O)N([C@@H](C)CO)C[C@@H]1C,24,7,30*,-8
O=C(NCC[C@@H]1CC[C@@H](NC(=O)C2CCCC2)[C@H](CO)O1)Nc1ccc(Cl)cc1,0,-13,-1,x
N#Cc1ccc(-c2ccc3c(c2)[C@H]2[C@H](CCN2C(=O)c2ccc4c(c2)OCO4)[C@H](CO)N3)cc1,x,-21,-3,25
CC(C)(C)S(=O)N1Cc2cc(C(=O)NCc3ccc4c(c3)OCO4)nc(-c3cccc(-c4cc5ccccc5o4)c3)c2[C@H]1CCO (stereo partly specified),x,-93*,-2,x
C[C@@H]1CN([C@@H](C)CO)S(=O)(=O)c2ccc(-c3ccccc3)cc2O[C@H]1CN(C)Cc1cccnc1,66*,-62,0,103*
OC[C@@H]1Nc2ccc(C#Cc3cccc(F)c3)cc2[C@H]2NCC[C@@H]12,x,-88*,-1,x
C[C@@H]1CCCCO[C@H](CN(C)Cc2ccc(Cl)c(Cl)c2)[C@@H](C)CN([C@@H](C)CO)C(=O)c2cc(NC(=O)Nc3ccc4c(c3)OCO4)ccc2O1,x,-91*,-5,65
SMILES,IDH1 R132H inh,Pf Dd2 growth,GASC1 inh,Tcruzi prolif
C[C@@H]1CCCCO[C@H](CN(C)C(=O)c2ccncc2)[C@@H](C)CN([C@H](C)CO)C(=O)c2cc(NC(=O)CCCN(C)C)ccc2O1,-2,66,0,14
O=C(CN1CCOCC1)N[C@H]1CC[C@H](CCNC(=O)C2CCC2)O[C@H]1CO,73*,-22,85*,58
COc1ccc2c3c([nH]c2c1)[C@@H](CO)N(Cc1cc(F)ccc1F)CC31CCN(C(C)=O)CC1,x,-83*,-1,x
CC(=O)N1CC2(C1)[C@@H](c1ccccc1)[C@@H](CO)N2Cc1ccccc1F,x,-4,x,x
COc1ccc(NC(=O)N2CC(=O)N3[C@H](C2)[C@H](c2ccc(C#CCC4CCCC4)cc2)[C@@H]3CO)cc1,x,-33,-1,x
C[C@@H]1CN([C@@H](C)CO)C(=O)c2cc(C#CCc3ccccc3)cnc2O[C@H]1CN(C)CC1CCCC1,11,-86*,9,88
CO[C@@H]1CN(C)C(=O)c2cc(NC(=O)Cc3ccccc3)ccc2OC[C@H](C)N(C(=O)c2ccccc2F)C[C@@H]1C,0,-82*,1,-49
C[C@H]1CCCCO[C@@H](CN(C)C(=O)Cc2ccccc2)[C@@H](C)CN([C@@H](C)CO)C(=O)c2cc(NS(=O)(=O)c3ccccc3)ccc2O1,1,-58,1,x
CC(C)(O)C#Cc1cccc(-c2nc(C(=O)N[C@@H]3CCN(Cc4ccccc4)C3)cc3c2[C@H](CCO)N(S(=O)C(C)(C)C)C3)c1 (stereo partly specified),x,-82*,-4,x
CO[C@@H]1CN(C)C(=O)c2cc(NC(=O)Nc3cccc(F)c3)ccc2OC[C@@H](C)N(C(=O)Nc2c(C)noc2C)C[C@H]1C,0,3,-1,64
O=S(=O)(c1cccs1)N1CCCCN2[C@H](CO)[C@@H](c3ccc(Br)cc3)[C@@H]2C1,x,12,-2,88
C[C@@H]1CCCCO[C@@H](CN(C)Cc2ccc3c(c2)OCO3)[C@H](C)CN([C@@H](C)CO)C(=O)c2cc(N(C)C)ccc2O1,x,25,x,102*!
C[C@@H]1CN([C@@H](C)CO)C(=O)c2cc(-c3ccc(C#N)cc3)cnc2O[C@@H]1CN(C)C(=O)Nc1ccccc1,6,43,33*,55
COc1ccccc1C#Cc1cnc2c(c1)C(=O)N([C@@H](C)CO)C[C@@H](C)[C@@H](CN(C)S(=O)(=O)c1cn(C)cn1)O2,x,2,-3,x
COc1ccc2c3c(n(C)c2c1)[C@H](CO)N(Cc1cccc(F)c1)CC31CCN(C(=O)Cc2ccccc2)CC1,x,-83*,-1,x
C[C@@H]1CCCCO[C@H](CN(C)Cc2ccccc2)[C@@H](C)CN([C@H](C)CO)C(=O)c2cc(NC(=O)CCCCCC(=O)Nc3ccccc3N)ccc2O1,x,-83*,-1,x
COc1ccc(CN(C)C[C@H]2OCCCC[C@H](C)Oc3ccc(NC(=O)NC4CCCCC4)cc3C(=O)N([C@@H](C)CO)C[C@H]2C)cc1,-1,-69,-1,35
